Laboratory results reported in article PMC65698 (BMC Pharmacology, 2002).

Legend:
L1210/CPA cells = settings: 50 μM DEAB in vitro; cited from earlier work
mouse ALDH1A1 = molecular target: T1, mouse ALDH1A1 (Mus musculus, UniProt P24549); assay type: biochemical; settings: IC50 of DPAB, substrate propanal, 1 mM NAD, pH 8.4, mean ± average deviation
T1 sequence (P24549 1-501): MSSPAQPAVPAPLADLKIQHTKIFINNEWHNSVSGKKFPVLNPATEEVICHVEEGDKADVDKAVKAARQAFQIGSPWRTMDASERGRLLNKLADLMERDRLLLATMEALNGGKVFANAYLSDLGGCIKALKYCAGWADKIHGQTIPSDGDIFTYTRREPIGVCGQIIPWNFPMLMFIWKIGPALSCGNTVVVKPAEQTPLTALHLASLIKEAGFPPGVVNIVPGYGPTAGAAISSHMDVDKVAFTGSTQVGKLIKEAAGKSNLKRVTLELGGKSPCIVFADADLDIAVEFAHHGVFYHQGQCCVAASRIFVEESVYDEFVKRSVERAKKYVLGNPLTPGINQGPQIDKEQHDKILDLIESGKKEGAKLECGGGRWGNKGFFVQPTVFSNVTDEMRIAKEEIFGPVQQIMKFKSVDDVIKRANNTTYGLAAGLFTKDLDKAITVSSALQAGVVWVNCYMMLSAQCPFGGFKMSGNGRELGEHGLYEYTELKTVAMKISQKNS

human ALDH1A1 = molecular target: T2, human ALDH1A1 (Homo sapiens, UniProt P00352); assay type: biochemical; settings: IC50 of DPAB, substrate propanal, 1 mM NAD, pH 8.4, mean ± average deviation
T2 sequence (P00352 1-501): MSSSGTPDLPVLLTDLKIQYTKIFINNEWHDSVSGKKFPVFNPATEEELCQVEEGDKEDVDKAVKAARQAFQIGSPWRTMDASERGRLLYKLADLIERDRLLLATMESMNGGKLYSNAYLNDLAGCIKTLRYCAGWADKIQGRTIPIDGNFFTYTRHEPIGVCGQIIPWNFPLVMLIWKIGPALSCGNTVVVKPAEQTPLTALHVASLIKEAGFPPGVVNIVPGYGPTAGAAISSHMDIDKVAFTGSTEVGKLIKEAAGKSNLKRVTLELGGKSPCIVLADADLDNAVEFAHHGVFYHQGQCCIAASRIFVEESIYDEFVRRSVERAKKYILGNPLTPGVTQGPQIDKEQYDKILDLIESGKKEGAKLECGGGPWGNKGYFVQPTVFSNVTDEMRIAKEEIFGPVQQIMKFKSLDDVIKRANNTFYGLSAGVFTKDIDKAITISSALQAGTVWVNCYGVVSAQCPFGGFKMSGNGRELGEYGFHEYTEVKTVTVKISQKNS

HL-60 cells [1] = assay: HL-60 cell differentiation assay; assay type: cell-based, human
How it was run: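 HL-60 cells grown in RPMI-1640 with 15% FBS, 50 U/mL penicillin and 0.5 mg/mL streptomycin; subcultured and treated at 2 × 10^5 cells/mL. Test compound added in DMSO or ethanol, with no media change or washout; 1 μM retinoic acid used as a reference retinoid. Aliquots mixed 1:1 with a solution of 1.0% BSA, 0.2% NBT and 1.0 μg/mL TPA, then incubated 45 min at 37°C. Purple-precipitate-positive cells scored by bright-field microscopy in a counting chamber; two observers each counted two fields of ≥200 cells per well.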

HL-60 cells [2] = assay: HL-60 cell survival by Trypan blue dye exclusion; assay type: cell-based, human; settings: up to 144 hours
How it was run: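 HL-60 cells grown in RPMI-1640 with 15% FBS and penicillin/streptomycin, seeded at 2 × 10^5 cells/mL. Exposed to test compound (in DMSO or ethanol) for up to 144 h without media replacement or washout. Survival assessed by Trypan blue dye exclusion.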

ALDH1A1 = settings: dipropyl vs diethyl analog; cited from earlier work
[3] = HPLC assay for stability of retinal in culture media; assay type: physicochemical; settings: 10 μM retinal in RPMI 1640 plus 15% fetal bovine serum, 37°C, day 6, no cells
How it was run: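 Retinal (10 μM) incubated in cell-free RPMI 1640 with 15% FBS at 37°C for six days. Media sampled every 24 h and extracted with 50% butanol:50% acetonitrile (v/v): vortexed 60 s, centrifuged 2 min at 16,000 × g. Organic layer diluted 1:5 in acetonitrile and run on reverse-phase C18 HPLC. Retinal and retinoic acid detected at 360 nm (retention 10.0 and 7.7 min).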

## CCN(CC)c1ccc(C=O)cc1 [DEAB, 4-(N, N-diethylamino) benzaldehyde]
L1210/CPA cells
  Effect on resistance of L1210/CPA cells to 4-HC: abolished the tumor cells' resistance to 4-HC

## CCCN(CCC)c1ccc(C=O)cc1 [DPAB, 4-(N,N-dipropylamino)benzaldehyde]
Mouse ALDH1A1
  IC50: 40 ± 10 nM
Human ALDH1A1
  IC50: 140 ± 40 nM
HL-60 cells [1]; 1 μM retinoic acid + 50 μM DPAB
  Effect on induction of differentiation by retinoic acid: did not alter the induction of differentiation by retinoic acid
HL-60 cells [2]
  Effect on cell viability: nor did it affect cell viability
ALDH1A1
  Efficacy for inhibition of ALDH1A1 relative to DEAB: 10 fold

## CC1=C(/C=C/C(C)=C/C=C/C(C)=C/C=O)C(C)(C)CCC1 [all-trans retinal]
HL-60 cells [1]; exposure to 1 μM for 96 hours
  Differentiation expressed as equivalent retinoic acid concentration: 0.05 to 0.1 µM
[3]
  Retinal oxidized to retinoic acid in culture media: less than 1%

## CC1=C(/C=C/C(C)=C/C=C/C(C)=C/C(=O)O)C(C)(C)CCC1 [retinoic acid, all-trans retinoic acid]
HL-60 cells [1]; continuous exposure to 1 μM for 96 hours
  Cells differentiated to granulocytes (positive NBT staining): ~40%
